Assays:
Assay type in all cases: functional, cell-based
MCF7 = assay: Cytotoxicity in human MCF7 cells assessed as reduction in cell viability incubated for 48 hrs by MTT assay; details: MCF7, 48 h
In short: (§1)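 Cells grown at 37°C, 5% CO₂ (HepG2, OVCAR-3, Caov-3 in DMEM + 10% FBS; A549, HeLa, A375, MCF-7 in RPMI 1640 + 10% FBS). Seeded at 4-5×10³/well in triplicate, adhered overnight, exposed to 0.03–300 μM (DMSO <0.1%) for 48 h. MTT added for 4 h, formazan dissolved in DMSO, absorbance read. IC50 from dose–response curves, mean ± SD of at least three independent experiments.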

HeLa = assay: Cytotoxicity in human HeLa cells assessed as reduction in cell viability incubated for 48 hrs by MTT assay; in short: as §1
HepG2 = assay: Cytotoxicity in human HepG2 cells assessed as reduction in cell viability incubated for 48 hrs by MTT assay; details: HepG2, 48 h; in short: as §1
Caov-3 cell line = assay: Cytotoxicity in human Caov3 cells assessed as reduction in cell viability incubated for 48 hrs by MTT assay; details: Caov-3, 48 h; in short: as §1
A549 = assay: Cytotoxicity in human A549 cells assessed as reduction in cell viability incubated for 48 hrs by MTT assay; details: A549, 48 h; in short: as §1
OVCAR-3 = assay: Cytotoxicity in human OVCAR3 cells assessed as reduction in cell viability incubated for 48 hrs by MTT assay; details: OVCAR-3, 48 h; in short: as §1
A-375 = assay: Cytotoxicity in human A375 cells assessed as reduction in cell viability incubated for 48 hrs by MTT assay; details: A-375, 48 h; in short: as §1

Row | SMILES | IC50 (MCF7) [µM] | IC50 (HeLa) [µM] | IC50 (HepG2) [µM] | IC50 (Caov-3 cell line) [µM] | IC50 (A549) [µM] | IC50 (OVCAR-3) [µM] | IC50 (A-375) [µM]
1 | Cc1ncc([N+](=O)[O-])n1CCOC(=O)NC(n1cnc2c(N)ncnc21)C(Cl)(Cl)Cl (stereo not given) | > 300 | > 300 | > 300 | > 300 | > 300 | > 300 | 182
2 | Cc1ncc([N+](=O)[O-])n1CCOC(=O)NC(n1cnc2c(Cl)nc(N)nc21)C(Cl)(Cl)Cl (stereo not given) | > 300 | 57.3 | > 300 | > 300 | > 300 | > 300 | > 300
3 | Cc1ncc([N+](=O)[O-])n1CCOC(=O)NC(Nc1nc(Cl)cc(Cl)n1)C(Cl)(Cl)Cl (stereo not given) | 32.4 | 15.6 | 23.3 | 22.5 | 49.5 | 17 | 8.1
4 | Cc1ncc([N+](=O)[O-])n1CCOC(=O)NC(Nc1nc(Cl)c(N)c(Cl)n1)C(Cl)(Cl)Cl (stereo not given) | 20.6 | 17.5 | 25.8 | 19.2 | 31.9 | 21.1 | 14
5 | Cc1ncc([N+](=O)[O-])n1CCOC(=O)NC(n1cnc2c(N)nc(N)nc21)C(Cl)(Cl)Cl (stereo not given) | > 300 | 120 | 19.7 | > 300 | > 300 | > 300 | 170
6 | Cc1ncc([N+](=O)[O-])n1CCOC(=O)NC(n1cnc2c(NCc3ccccc3)ncnc21)C(Cl)(Cl)Cl (stereo not given) | 96 | 71.8 | 33.2 | > 300 | 148 | 243 | > 300
7 | Cc1ncc([N+](=O)[O-])n1CCOC(=O)NC(Nc1ccncn1)C(Cl)(Cl)Cl (stereo not given) | > 300 | > 300 | > 300 | > 300 | > 300 | > 300 | 5.3
8 | COc1ccnc(NC(NC(=O)OCCn2c([N+](=O)[O-])cnc2C)C(Cl)(Cl)Cl)n1 (stereo not given) | 186 | 128 | 79.8 | 157 | 264 | 198 | 44.1
9 | Cc1ncc([N+](=O)[O-])n1CCOC(=O)NC(n1cnc2c(NC(=O)c3ccccc3)ncnc21)C(Cl)(Cl)Cl (stereo not given) | > 300 | > 300 | > 300 | > 300 | 244 | 225 | > 300
10 | Nc1nc(Cl)nc2c1ncn2C(NC(=O)OCc1ccccc1)C(Cl)(Cl)Cl (stereo not given) | 138 | > 300 | > 300 | 65 | 78.5 | 37.9 | > 300
11 | Cc1ncc([N+](=O)[O-])n1CCOC(=O)NC(n1cnc2c(Cl)ncnc21)C(Cl)(Cl)Cl (stereo not given) | > 300 | > 300 | > 300 | > 300 | > 300 | > 300 | > 300
12 | Cc1ncc([N+](=O)[O-])n1CCOC(=O)NC(Nc1nccc(N)n1)C(Cl)(Cl)Cl (stereo not given) | > 300 | > 300 | > 300 | > 300 | > 300 | > 300 | > 300
13 | Nc1nc(N)c2ncn(C(NC(=O)OCCc3ccccn3)C(Cl)(Cl)Cl)c2n1 (stereo not given) | 136 | 220 | 28.1 | 29.7 | 270 | 30.9 | 300
14 | O=C(NC(Nc1ncnc2c1cnn2C(NC(=O)OCCc1ccccn1)C(Cl)(Cl)Cl)C(Cl)(Cl)Cl)OCCc1ccccn1 (stereo not given) | 162 | 110 | 81.3 | 146 | 53.7 | > 300 | > 300
15 | Cc1ncc([N+](=O)[O-])n1CCOC(=O)NC(Nc1nccc(Cl)n1)C(Cl)(Cl)Cl (stereo not given) | > 300 | > 300 | > 300 | > 300 | 94.9 | > 300 | 20
16 | Cc1ncc([N+](=O)[O-])n1CCOC(=O)NC(Nc1nccc2ccccc12)C(Cl)(Cl)Cl (stereo not given) | > 300 | > 300 | 46.8 | 81.1 | > 300 | 61.4 | 37.3
17 | Cc1ncc([N+](=O)[O-])n1CCOC(=O)NC(Nc1cc2ccccc2cn1)C(Cl)(Cl)Cl (stereo not given) | 141 | 38.9 | 26 | 95.2 | 84.3 | 109 | 12.5
18 | Cc1ncc([N+](=O)[O-])n1CCOC(=O)NC(n1cnc2c(Cl)nc(F)nc21)C(Cl)(Cl)Cl (stereo not given) | 62.1 | > 300 | 55.1 | > 300 | > 300 | > 300 | 121

Row | SMILES | IC50 (MCF7) [µM] | IC50 (HeLa) [µM] | IC50 (HepG2) [µM] | IC50 (Caov-3 cell line) [µM] | IC50 (A549) [µM] | IC50 (OVCAR-3) [µM] | IC50 (A-375) [µM]
19 | Cc1ncc([N+](=O)[O-])n1CCOC(=O)NC(n1cnc2c(OCc3ccccc3)nc(N)nc21)C(Cl)(Cl)Cl (stereo not given) | 89.1 | > 300 | 71.1 | > 300 | 146 | > 300 | > 300
20 | CCOC(=O)NC(n1cnc2c(N)nc(F)nc21)C(Cl)(Cl)Cl (stereo not given) | 0.8 | 0.9 | 1.4 | 0.6 | 0.5 | 0.5 | 1.8
21 | CC(=O)Nc1nc2c(ncn2C(NC(=O)OCCn2c([N+](=O)[O-])cnc2C)C(Cl)(Cl)Cl)c(=O)[nH]1 (stereo not given) | > 300 | > 300 | > 300 | > 300 | > 300 | > 300 | > 300
22 | Cn1c([N+](=O)[O-])cnc1COC(=O)NC(n1cnc2c(N)nc(F)nc21)C(Cl)(Cl)Cl (stereo not given) | 1.5 | 0.2 | 3.8 | 0.3 | 0.5 | 0.6 | 2.7
23 | CCOC(=O)NC(n1cnc2c(N)nc(Cl)nc21)C(Cl)(Cl)Cl (stereo not given) | 87.2 | 152 | 59 | 92.9 | 59.7 | 132 | 125
24 | Nc1ncnc2c1cnn2C(NC(=O)OCCN1CCOCC1)C(Cl)(Cl)Cl (stereo not given) | 19.3 | < 10 | 19.5 | 1 | 13.4 | 0.8 | 1.2
25 | Cc1ncc([N+](=O)[O-])n1CCOC(=O)NC(Nc1nccc(=O)[nH]1)C(Cl)(Cl)Cl (stereo not given) | > 300 | > 300 | > 300 | > 300 | > 300 | > 300 | > 300
26 | Cc1ncc([N+](=O)[O-])n1CCOC(=O)NC(n1cnc2c(N)nc(Cl)nc21)C(Cl)(Cl)Cl (stereo not given) | > 300 | 218 | 7.3 | 144 | 160 | 131 | 246
27 | Cc1ncc([N+](=O)[O-])n1CCOC(=O)NC(n1cnc2c(Cl)nc(Cl)nc21)C(Cl)(Cl)Cl (stereo not given) | 218 | 142 | 54.6 | 224 | 72.8 | 162 | 68.5
28 | Cc1ncc([N+](=O)[O-])n1CCOC(=O)NC(n1cnc2ccccc21)C(Cl)(Cl)Cl (stereo not given) | > 300 | 214 | > 300 | > 300 | > 300 | > 300 | > 300
29 | Cc1ncc([N+](=O)[O-])n1CCOC(=O)NC(Nc1ccc2ccccc2n1)C(Cl)(Cl)Cl (stereo not given) | 99.6 | 9.1 | 22.7 | 72.6 | 47.5 | 90.1 | 14
30 | Cc1ccnc(NC(NC(=O)OCCn2c([N+](=O)[O-])cnc2C)C(Cl)(Cl)Cl)n1 (stereo not given) | 152 | 94.7 | 31.2 | 155 | 27.3 | 164 | 37.5
31 | Cc1c(Cl)nc(NC(NC(=O)OCCn2c([N+](=O)[O-])cnc2C)C(Cl)(Cl)Cl)nc1Cl (stereo not given) | 114 | 27.1 | 13.6 | 31.2 | 184 | 25 | 11.9
32 | Cn1c([N+](=O)[O-])cnc1COC(=O)NC(n1cnc2c(N)nc(Cl)nc21)C(Cl)(Cl)Cl (stereo not given) | 53.3 | 51.2 | 43.8 | 64.3 | 61.4 | 70.4 | 1.2
33 | Nc1nc(F)nc2c1ncn2C(NC(=O)OCCc1ccccn1)C(Cl)(Cl)Cl (stereo not given) | 1 | 3 | 1 | 1.1 | 3.5 | 0.8 | 0.4
34 | Cc1ncc([N+](=O)[O-])n1CCOC(=O)NC(n1cnc2c(N(C)C)ncnc21)C(Cl)(Cl)Cl (stereo not given) | > 300 | 160 | > 300 | 264 | 191 | > 300 | 27.3
35 | Nc1nc(N)c2ncn(C(NC(=O)OCCN3CCOCC3)C(Cl)(Cl)Cl)c2n1 (stereo not given) | 125 | 47.5 | 8.6 | 10.5 | 47.2 | 11.5 | 94.7

Source: ChEMBL document CHEMBL4402600, “Discovery of a Dual Tubulin Polymerization and Cell Division Cycle 20 Homologue Inhibitor via Structural Modification on Apcin” (J Med Chem, 2020)
